Assay results from different studies.
Lines come from different studies, so protocols differ.
Cell line: HepG2
Effect on: cell growth or viability

SMILES	assay	setting	quantity	value
CC(C)(CO)Cn1nc(-c2ccc3nc(OC4CC4)ccc3c2)c2c(N)ncnc21	–	–	GI50	> 10 µM
Cc1ccc2nc(-c3c4ccccc4cc4ccccc34)[nH]c2c1	MTT	48 h	IC50	21.4 µM
COc1ccc(C=NNC(=O)c2sc(Nc3ccccc3)c(C(=O)Nc3ccc(OC)cc3)c2NC(C)=O)cc1	SRB	1 nM, 48 h	viability	102%
Cc1cc(=O)oc2ccc(-c3cc(-c4ccc(Cl)cc4)nc(N)n3)c(O)c12	MTT	32 µg/mL, 72 h	inhibition	65%
CCOC(=O)c1ccc(-n2c(-c3ccc(C)cc3)cc(-c3ccc(O)cc3)c(C#N)c2=O)cc1	MTT	100 µM, 24 h	viability	18.3%
COc1ccc(-c2nc3ccccc3n2Cc2ccccc2)cc1OC	MTT	–	IC50	19.9 µM
O=C(CN1C(=O)/C(=C/c2ccc(O)cc2)SC1=S)Nc1ccccc1	MTT	10 µM	inhibition	31.6%
CCn1cc(-c2nc(C)no2)c(=O)c2cc(F)c(N3CCC(C(C)C)CC3)cc21	ATP luminescence	48 h	EC50	> 40 µM
Cc1cc(Nc2ccc(C(=O)N/N=C/c3nc4ccccc4[nH]3)cc2)c2cccc(O)c2n1	MTT	20 µM	inhibition	46.4%
CCOC(=O)c1ccc(-n2c(N)c(C#N)c(CC#N)c(C#N)c2=O)cc1	MTT	25 µM, 24 h	viability	50.9%
Cc1ccc(-c2cc(-c3ccc4oc(=O)cc(C)c4c3O)nc(N)n2)cc1	MTT	8 µg/mL, 72 h	inhibition	0%
CC(=O)Nc1cccc(-n2c(=O)n(C3CC3)c(=O)c3c(Nc4ccc(I)cc4F)n(C)c(=O)c(C)c32)c1	resazurin	50 nM, 72 h	viability	43.3%
Cc1cc(=O)oc2ccc(-c3cc(-c4ccc(Br)cc4)nc(N)n3)c(O)c12	MTT	128 µg/mL, 72 h	inhibition	20%
CCOc1cc(-c2nc3ccccc3[nH]2)ccc1O	MTT	48 h	IC50	42.5 µM
COc1ccc(NC(=O)c2c(Nc3ccccc3)sc(C(=O)NN=Cc3ccc(C)cc3)c2NC(C)=O)cc1	SRB	100 µM, 48 h	viability	57.3%
Cc1cc(=O)oc2ccc(-c3cc(-c4cccs4)nc(N)n3)c(O)c12	MTT	8 µg/mL, 72 h	inhibition	0%
COc1ccc(NC(=O)c2c(Nc3ccccc3)sc(C(=O)NN=Cc3ccccc3)c2NC(C)=O)cc1	SRB	1 µM, 48 h	viability	72%
CCn1cc(-c2nc(C)no2)c(=O)c2cc(F)c(N3CCCCC3)cc21	ATP luminescence	48 h	EC50	> 40 µM
O=C(CN1C(=O)/C(=C/c2ccccc2Cl)SC1=S)Nc1ccccc1	MTT	10 µM	inhibition	11%
CCOC(=O)c1ccc(-n2c(C)cc(/C=C/c3ccc(OC)cc3)c(C#N)c2=O)cc1	MTT	3.125 µM, 24 h	viability	100%
Cc1ccc2nc(-c3ccco3)[nH]c2c1	MTT	48 h	IC50	> 100 µM
COc1ccc(NC(=O)c2c(Nc3ccccc3)sc(C#N)c2NC(=O)CNc2ccc(O)cc2)cc1	SRB	10 nM, 48 h	viability	92.1%
CN(C)C/C=N/NC(=O)Nc1cc2c(Nc3ccc(F)c(Cl)c3)ncnc2cc1O[C@H]1CCOC1	MTT	72 h	IC50	3.08 µM
Cc1ccc2nc(-c3ccc([N+](=O)[O-])cc3)n(Cc3ccccc3Cl)c2c1	MTT	–	IC50	34.3 µM

SMILES	assay	setting	quantity	value
COc1ccc(-c2cc(-c3ccc4oc(=O)cc(C)c4c3O)nc(N)n2)cc1	MTT	128 µg/mL, 72 h	inhibition	40%
CCOC(=O)c1ccc(NC(=O)C2=C3C(=Nc4ccccc43)NC2=O)cc1	MTT	25 µM, 24 h	viability	56.3%
COc1ccc(NC(=O)c2c(Nc3ccccc3)sc(C#N)c2NC(=O)CNc2ccccc2[N+](=O)[O-])cc1	SRB	10 nM, 48 h	viability	92.5%
CCOC(=O)c1ccc(-n2c(C)cc(/C=C/c3ccc(OCC)cc3)c(C#N)c2=O)cc1	MTT	1.56 µM, 24 h	viability	100%
COc1cccc(NC(=O)CN2C(=O)/C(=C/C3CC3)SC2=S)c1	MTT	10 µM	inhibition	12.1%
CC(=O)O[C@H]1C(=O)[C@@]2(C)[C@H]([C@H](OC(=O)c3ccccc3)[C@]3(O)C[C@H](OC(=O)[C@H](O)[C@@H](NC(=O)c4ccccc4)c4ccccc4)C(C)=C1C3(C)C)[C@]1(OC(C)=O)CO[C@@H]1C[C@@H]2O	MTT	–	IC50	4.75 µM
CCCC1CCN(c2cc3c(cc2F)c(=O)c(-c2nc(C)no2)cn3CC)CC1	ATP luminescence	48 h	EC50	> 40 µM
Cc1ccc2nc(-c3ccco3)n(Cc3ccccc3)c2c1	MTT	–	IC50	55.5 µM
Cc1cc(Nc2ccc(C(=O)N/N=C/c3ccncc3)cc2)c2cccc(O)c2n1	MTT	20 µM	inhibition	47.7%
COc1cccc(/C=C2\SC(=S)N(CC(=O)Nc3ccccc3)C2=O)c1	MTT	10 µM	inhibition	13.9%
COc1cccc2c1C(=O)c1c(O)c3c(c(O)c1C2=O)C[C@@](O)(C(=O)CO)C[C@@H]3O[C@H]1C[C@H](N)[C@H](O)[C@H](C)O1	MTT	100 µM, 24 h	viability	6.3%
Cc1cc(=O)oc2ccc(-c3cc(-c4ccccc4)nc(N)n3)c(O)c12	MTT	2 µg/mL, 72 h	inhibition	0%
CCOC(=O)c1ccc(N2C(N)=C(C#N)C3(C(=O)Nc4ccccc43)C(C#N)=C2O)cc1 (centres unmarked)	MTT	6.25 µM, 24 h	viability	61.3%
COc1ccc(NC(=O)c2c(Nc3ccccc3)sc(C#N)c2NC(=O)CNc2ccccc2)cc1	SRB	0.1 µM, 48 h	viability	82.4%
Cc1ccc2nc(-c3ccc(F)cc3)[nH]c2c1	MTT	48 h	IC50	80.4 µM
CCn1cc(-c2nc(C)no2)c(=O)c2cc(F)c(N3CCC4(CC3)CC4)cc21	ATP luminescence	48 h	EC50	> 40 µM
COc1ccccc1/C=C1\SC(=S)N(CC(=O)Nc2ccccc2)C1=O	MTT	10 µM	inhibition	25.6%
CCn1cc(-c2ccccn2)c(=O)c2cc(F)c(N3CCC(C)CC3)cc21	ATP luminescence	48 h	EC50	> 40 µM
CCOC(=O)c1ccc(-n2c(C)cc(C)c(C#N)c2=O)cc1	MTT	100 µM, 24 h	viability	36.4%
COc1ccc(NC(=O)c2c(Nc3ccccc3)sc(C(=O)NN=Cc3cc(OC)c(OC)c(OC)c3)c2NC(C)=O)cc1	SRB	10 µM, 48 h	viability	42.9%
C[C@H]1[C@@H](CC(=O)NCC(=O)N[C@@H](CC(=O)NC(C)(C)C)C(=O)NCCNC(=O)c2cc(-c3ccccc3F)ccc2F)O[C@@H]2O[C@@]3(C)CC[C@H]4[C@H](C)CC[C@@H]1[C@@]24OO3	ATP luminescence	72 h	EC50	5.8 µM
COc1cc2c(c(OC)c1OC)-c1ccc(OC)c(=O)cc1[C@@H](NC(C)=O)CC2	MTT	10 µM	inhibition	56.4%
COc1ccc(NC(=O)c2c(Nc3ccccc3)sc(C#N)c2NC(=O)CNc2ccc(OC)c(OC)c2)cc1	SRB	10 µM, 48 h	viability	71.4%
